Laboratory results from PMC4424388 (Mucosal Immunology, 2014).
Where two headings read alike, the source gives them in different places.

Tests used:
[1] = tested on: Bif. adolescentis Ni3,29c; assay: Turbidity broth assay; format: cell-based, Bifidobacterium adolescentis; conditions: higher peptide concentrations; causes apparent better growth in OD600
Outline: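 Overnight Bif. adolescentis Ni3,29c was washed twice in 10 mM sodium phosphate with 1% TSB. About 5×10^5 CFU/ml were exposed to peptide at 1.25–128 μg/ml, with 2 mM DTT where indicated, for 2 h at 37 °C in an anaerobic jar. 6% TSB was then added and A600 read at 24 and 48 h; change plotted against concentration. CFU counted in parallel on Columbia blood agar. Triplicate experiments, mean with s.e.m.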

[2] = tested on: Bifidobacterium adolescentis Ni3,29c; assay: Antimicrobial radial diffusion assay; format: cell-based; conditions: 1 μg peptide, 2 mM DTT, at least three experiments
Outline: (§1)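 Log-phase bacteria washed and diluted to OD600 0.1. Gel: 10 mM sodium phosphate (pH 7.4 or 5.7), 0.3 mg/ml TSB powder, 1% low-EEO agarose, 0–2 mM DTT. Peptide (1 μg/μl stock in 0.01% acetic acid) pipetted into punched wells; overlay gel poured after 3 h. Inhibition-zone diameter read after up to 48 h; 2.5 mm (well/vehicle) means no activity. ≥3 experiments, mean with s.e.m.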

[3] = tested on: Lactobacillus acidophilus PZ 1138; assay: Antimicrobial radial diffusion assay; format: cell-based; conditions: 1 μg peptide, 2 mM DTT, at least three experiments
Outline: as §1

[4] = tested on: Streptococcus salivarius ssp thermophilus DSM20617; assay: Antimicrobial radial diffusion assay; format: cell-based; conditions: 1 μg peptide, 2 mM DTT, at least three experiments
Outline: as §1

glutaredoxin = assay: In vitro reduction assay, glutaredoxin; format: biochemical; conditions: 3 μM glutaredoxin with 5 mM reduced glutathione; RP-HPLC; Supplementary Figure 4
Outline: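 Glutathione-based system: 5 mM reduced glutathione in 100 mM sodium phosphate with 2 mM EDTA, plus 3 μM active glutaredoxin or buffer only, incubated with oxidized peptide. Mixtures acidified with trifluoroacetic acid and analysed by RP-HPLC: C18 column, 15–45% acetonitrile (TFA-containing solvents) over 30 min at 25 °C and 0.8 ml/min.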

[5] = Chemical reduction by DTT; format: physicochemical; conditions: incubation extended to 3 h or DTT increased to 10 mM; data not shown
[6] = In vitro reduction assay, glutathione; format: physicochemical; conditions: 5 mM reduced glutathione, 100 mM sodium phosphate, 2 mM EDTA; RP-HPLC; Supplementary Figure 4
[7] = tested on: Bifidobacterium longum DSM 20219T; assay: Antimicrobial radial diffusion assay; format: cell-based; conditions: 1 μg peptide, 2 mM DTT, at least three experiments
Outline: as §1

[8] = tested on: Bifidobacterium breve PZ 1343; assay: Antimicrobial radial diffusion assay; format: cell-based; conditions: 1 μg peptide, 2 mM DTT, at least three experiments
Outline: as §1

[9] = tested on: human TRX (with rat TRX reductase, NADPH); assay: In vitro reduction assay, thioredoxin system; format: biochemical; conditions: TRX increased to 6 μM or incubation prolonged to 60 min; data not shown
[10] = tested on: human TRX (with rat TRX reductase, NADPH); conditions: cited from earlier work
[11] = tested on: (anaerobic) commensal gut bacteria; assay: Antimicrobial radial diffusion assay, bacteria not given; format: cell-based; conditions: 1 μg peptide, 2 mM DTT
Outline: as §1

[12] = tested on: Bif. adolescentis Ni3,29c; assay: Transmission electron microscopy of bacteria; format: cell-based, Bifidobacterium adolescentis; conditions: TEM, 200 μg/ml peptide, 2 mM DTT, 2 h 37 °C, pH 7.4
[13] = Retention of reduced status in buffer with DTT; format: physicochemical; conditions: 2 mM DTT in sodium phosphate buffer

Human α-defensin 6 [HD-6]
aggregation in the turbidity assay [1]: light-scattering aggregations | antibiotic activity, especially under reducing conditions [2]: inhibitory activity | antibiotic activity, especially under reducing conditions [3]: inhibitory activity | antibiotic activity, especially under reducing conditions [4]: inhibitory activity | reduction by glutaredoxin (glutaredoxin): did not lead to any reduction | extent of reduction of disulfide bridges by DTT [5]: remarkably enhanced HD-6 reduction, but the oxidized form of the peptide could still be detected | reduction by glutathione [6]: did not lead to any reduction | antibiotic activity, especially under reducing conditions [7]: inhibitory activity | antibiotic activity, especially under reducing conditions [8]: inhibitory activity | reduction by the TRX system [9]: not sufficient to completely reduce

human β-defensin 1 (DHYNCVSSGGQCLYSACPIFTKIQGTCYRGKAKCCK; Beta-defensin 1; UniProt P60022 33-68, looked up) [hBD-1, reference compound]
reduction by the TRX system [10]: can also reduce | activity under reducing conditions against several bacteria [11]: increased activity

ΔredHD-6: synthetic reduced truncated HD-6 (TCHCRRSCYSTEYSYGTCTVMGINHRFCCL; Defensin-6 reduced; UniProt Q01524 71-100, looked up, fragment)
ultrastructural alterations of the bacterium [12]: disintegration of stainable intracellular structures | time for which the peptide retained its completely reduced status [13]: at least 2 h

B1: HD-5: synthetic oxidized human α-defensin 5 (peptide, UniProt Q01523 20-94, looked up)
Defensin alpha 5: ESLQERADEATTQKQSGEDNQDLAISFAGNGLSALRTSGSQARATCYCRTGRCATRESLSGVCEISGRLYRLCCR
modifications: Defensin-5
reduction by the TRX system [10]: can also reduce
